Reference: ChEMBL document CHEMBL3758120, “Synthesis and Mechanism Studies of 1,3-Benzoazolyl Substituted Pyrrolo[2,3-b]pyrazine Derivatives as Nonintercalative Topoisomerase II Catalytic Inhibitors” (J Med Chem, 2016)
Activity calls are given as the source filed them. The calls are words filed in the database; no cut-off is given here.

Assays:
Escherichia coli = experiment: Binding affinity to Escherichia coli pBR322 DNA assessed as intercalation of pBR322 DNA at 0.1 to 100 uM by fluorescence based ethidium bromide displacement assay
In short: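 Increasing concentrations added to 20 nM pBR322 plasmid with 2.5 μM ethidium bromide in 10 mM HEPES pH 7.9, 100 mM KCl, 5 mM MgCl2, 0.1 mM EDTA. Fluorescence emission spectra recorded (excitation 510 nm, emission max 595 nm) at each concentration; mAMSA used as intercalating reference.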

[1] = molecular target: T1, DNA topoisomerase 2-alpha (Homo sapiens, UniProt P11388); experiment: Inhibition of purified human topoisomerase 2-mediated relaxation of supercoiled pBR322 DNA at 50 uM incubated for 30 mins in presence of 4 mM ATP by agarose gel electrophoresis
In short: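 Reactions contained 0.2 μg supercoiled pBR322 in 50 mM Tris-HCl pH 8.0, 150 mM NaCl, 10 mM MgCl2, 0.5 mM DTT, 30 μg/ml BSA, normally 2 mM ATP (1, 2 or 4 mM in ATP-competition runs). Started with 1 U human Topo II, 30 min at 37 °C, stopped with sarcosyl buffer, run on 1% agarose 1.5 h at 75 V, gel-stained and imaged under UV.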

Calf thymus DNA = experiment: Binding affinity to calf thymus DNA by UV-visible spectrophotometric analysis; type: nucleic-acid assay; details: Bos taurus
In short: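 Compound fixed at 5 μM in DPBS pH 7.4 with 1% DMSO, titrated with CT-DNA (0–25 μM; concentration from A260, ε 13 200 M(bp)⁻¹cm⁻¹; A260/280 1.8–1.9). After 20 min equilibration at room temperature, absorption spectra recorded over 300–500 nm.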

[2] = molecular target: T1, DNA topoisomerase 2-alpha; details: HL-60, 5 uM

T1 sequence (P11388 whole entry): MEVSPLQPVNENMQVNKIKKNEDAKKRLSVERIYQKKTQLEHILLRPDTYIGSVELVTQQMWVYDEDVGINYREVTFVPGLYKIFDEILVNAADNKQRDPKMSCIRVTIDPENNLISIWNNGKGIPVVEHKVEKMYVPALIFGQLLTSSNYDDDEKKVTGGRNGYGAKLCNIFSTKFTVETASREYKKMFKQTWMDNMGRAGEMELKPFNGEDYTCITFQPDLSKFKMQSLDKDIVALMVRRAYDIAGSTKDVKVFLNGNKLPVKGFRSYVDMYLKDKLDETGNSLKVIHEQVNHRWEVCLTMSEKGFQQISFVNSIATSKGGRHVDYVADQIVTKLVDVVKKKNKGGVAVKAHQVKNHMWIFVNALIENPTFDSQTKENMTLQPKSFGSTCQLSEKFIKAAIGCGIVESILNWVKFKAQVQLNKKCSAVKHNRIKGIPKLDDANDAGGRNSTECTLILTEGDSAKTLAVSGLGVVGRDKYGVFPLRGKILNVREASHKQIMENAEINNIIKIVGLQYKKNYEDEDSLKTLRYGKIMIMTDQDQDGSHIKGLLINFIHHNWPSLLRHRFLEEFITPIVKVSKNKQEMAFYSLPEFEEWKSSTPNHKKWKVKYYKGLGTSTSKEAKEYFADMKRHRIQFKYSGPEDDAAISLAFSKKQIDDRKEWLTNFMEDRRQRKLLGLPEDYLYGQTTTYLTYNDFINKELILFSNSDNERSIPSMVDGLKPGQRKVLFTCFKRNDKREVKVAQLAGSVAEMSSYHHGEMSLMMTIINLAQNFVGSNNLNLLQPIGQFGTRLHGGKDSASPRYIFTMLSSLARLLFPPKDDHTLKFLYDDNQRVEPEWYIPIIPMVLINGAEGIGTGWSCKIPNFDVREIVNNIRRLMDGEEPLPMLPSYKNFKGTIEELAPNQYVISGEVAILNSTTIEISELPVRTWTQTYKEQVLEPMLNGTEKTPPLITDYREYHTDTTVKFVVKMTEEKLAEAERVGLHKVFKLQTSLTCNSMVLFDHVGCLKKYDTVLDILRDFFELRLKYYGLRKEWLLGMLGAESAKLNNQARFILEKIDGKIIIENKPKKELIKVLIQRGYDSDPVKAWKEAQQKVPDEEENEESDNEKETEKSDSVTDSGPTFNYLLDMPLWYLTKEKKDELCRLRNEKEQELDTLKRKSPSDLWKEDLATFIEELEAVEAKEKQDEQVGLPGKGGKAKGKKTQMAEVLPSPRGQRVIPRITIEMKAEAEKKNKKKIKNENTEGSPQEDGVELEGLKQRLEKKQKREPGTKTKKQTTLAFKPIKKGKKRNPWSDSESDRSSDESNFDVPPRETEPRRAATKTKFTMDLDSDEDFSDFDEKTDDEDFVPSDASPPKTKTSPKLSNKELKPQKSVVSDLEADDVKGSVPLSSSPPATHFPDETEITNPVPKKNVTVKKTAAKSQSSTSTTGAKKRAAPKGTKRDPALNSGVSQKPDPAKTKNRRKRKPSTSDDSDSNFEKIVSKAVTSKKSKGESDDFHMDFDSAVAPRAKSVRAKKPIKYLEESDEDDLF

CN(C)CCCCn1c(N)c(-c2nc3ccccc3[nH]2)c2nc(C#N)c(C#N)nc21
inhibition (Escherichia coli): inactive
IC50 [1]: 16.5 µM
Kb (Calf thymus DNA): 2.8 ×10⁵ /M
inhibition [2]: Active
